According to ChEMBL document CHEMBL4177769, “Highly Selective and Potent Ectonucleotide Pyrophosphatase-1 (NPP1) Inhibitors Based on Uridine 5'-Pα,α-Dithiophosphate Analogues” (J Med Chem, 2018):

Tests used:
[1] = molecular target: T1, Ectonucleotide pyrophosphatase/phosphodiesterase family member 3 (Homo sapiens) (UniProt O14638); test: Inhibition of human NPP3 at 100 uM using pNP-TMP as substrate preincubated for 3 mins followed by substrate addition measured after 15 mins
T1 sequence (whole entry): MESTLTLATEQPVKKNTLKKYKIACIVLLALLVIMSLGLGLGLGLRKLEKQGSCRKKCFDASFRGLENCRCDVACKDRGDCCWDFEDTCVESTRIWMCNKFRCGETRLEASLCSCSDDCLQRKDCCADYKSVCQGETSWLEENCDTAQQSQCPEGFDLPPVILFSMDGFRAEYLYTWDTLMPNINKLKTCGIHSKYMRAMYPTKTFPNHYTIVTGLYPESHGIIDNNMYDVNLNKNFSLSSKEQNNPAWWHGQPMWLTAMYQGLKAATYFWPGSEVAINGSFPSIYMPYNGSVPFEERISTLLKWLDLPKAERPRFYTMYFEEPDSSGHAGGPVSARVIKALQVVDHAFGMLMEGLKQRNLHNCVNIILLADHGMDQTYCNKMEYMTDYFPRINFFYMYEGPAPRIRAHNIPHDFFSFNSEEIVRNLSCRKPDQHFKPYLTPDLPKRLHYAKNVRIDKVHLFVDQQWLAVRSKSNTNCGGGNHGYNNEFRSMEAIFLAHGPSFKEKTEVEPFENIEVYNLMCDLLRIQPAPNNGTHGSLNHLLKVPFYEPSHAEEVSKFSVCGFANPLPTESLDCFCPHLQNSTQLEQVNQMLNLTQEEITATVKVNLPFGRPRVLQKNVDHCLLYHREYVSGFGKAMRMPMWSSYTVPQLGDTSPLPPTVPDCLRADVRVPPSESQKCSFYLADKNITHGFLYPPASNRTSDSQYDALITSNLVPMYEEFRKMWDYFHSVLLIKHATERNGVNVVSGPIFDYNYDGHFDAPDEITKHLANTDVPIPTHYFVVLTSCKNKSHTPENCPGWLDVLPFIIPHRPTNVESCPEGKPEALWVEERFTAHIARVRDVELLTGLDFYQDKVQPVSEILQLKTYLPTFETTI
In short: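 Human NPP1 (4−5 μg) or NPP3 (12−14 μg) cell lysate in mM 1 CaCl2, 140 NaCl, 5 KCl, 50 Tris pH 8.5, 37 °C. Compound at 100 μM, 3 min preincubation, 100 μM pNP-TMP substrate. p-Nitrophenol read at 405 nm after 15 min. Blank with enzyme added at end subtracted. Activity without compound taken as 100%. At least two independent experiments in triplicate.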

[2] = Drug level treated with UTP 5'-O-Palpha,alpha-dithiophosphate at 2 mM at pH 11.7 at room temperature after 25 days by 31P NMR method; type: physicochemical; conditions: pH 11.7, 600 h, 2000 µM
[3] = molecular target: T2, Ectonucleoside triphosphate diphosphohydrolase 3 (Homo sapiens) (UniProt O75355); test: Activation of human NTPDase3 using ATP as substrate preincubated for 3 mins followed by substrate addition measured after 10 mins by malachite green reagent-based assay relative to control
T2 sequence (whole entry): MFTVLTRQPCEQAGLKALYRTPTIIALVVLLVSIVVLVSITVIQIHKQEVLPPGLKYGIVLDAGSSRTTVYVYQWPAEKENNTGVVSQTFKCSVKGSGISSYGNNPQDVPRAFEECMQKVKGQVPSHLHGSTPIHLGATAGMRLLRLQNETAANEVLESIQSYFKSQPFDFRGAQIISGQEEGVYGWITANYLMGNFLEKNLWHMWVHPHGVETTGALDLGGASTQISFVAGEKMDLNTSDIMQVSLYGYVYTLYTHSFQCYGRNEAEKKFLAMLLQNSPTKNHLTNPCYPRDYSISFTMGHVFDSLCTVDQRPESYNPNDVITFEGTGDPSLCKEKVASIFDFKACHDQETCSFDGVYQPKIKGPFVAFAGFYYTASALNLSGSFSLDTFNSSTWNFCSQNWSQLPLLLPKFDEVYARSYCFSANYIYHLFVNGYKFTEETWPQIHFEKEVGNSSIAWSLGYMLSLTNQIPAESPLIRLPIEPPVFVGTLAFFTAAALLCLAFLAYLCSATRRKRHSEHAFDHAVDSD
In short: (§1)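 Compound at 100 μM, 3 min preincubation, 100 μM ATP, 10 min. Stopped with malachite green; Pi read at 630 nm. Blank with enzyme added after stop subtracted. Activity with ATP alone taken as 100%.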

[4] = molecular target: T3, Ectonucleoside triphosphate diphosphohydrolase 1 (Homo sapiens) (UniProt P49961); test: Activation of human NTPDase1 using ATP as substrate preincubated for 3 mins followed by substrate addition measured after 10 mins by malachite green reagent-based assay relative to control; in short: as §1
T3 sequence (whole entry): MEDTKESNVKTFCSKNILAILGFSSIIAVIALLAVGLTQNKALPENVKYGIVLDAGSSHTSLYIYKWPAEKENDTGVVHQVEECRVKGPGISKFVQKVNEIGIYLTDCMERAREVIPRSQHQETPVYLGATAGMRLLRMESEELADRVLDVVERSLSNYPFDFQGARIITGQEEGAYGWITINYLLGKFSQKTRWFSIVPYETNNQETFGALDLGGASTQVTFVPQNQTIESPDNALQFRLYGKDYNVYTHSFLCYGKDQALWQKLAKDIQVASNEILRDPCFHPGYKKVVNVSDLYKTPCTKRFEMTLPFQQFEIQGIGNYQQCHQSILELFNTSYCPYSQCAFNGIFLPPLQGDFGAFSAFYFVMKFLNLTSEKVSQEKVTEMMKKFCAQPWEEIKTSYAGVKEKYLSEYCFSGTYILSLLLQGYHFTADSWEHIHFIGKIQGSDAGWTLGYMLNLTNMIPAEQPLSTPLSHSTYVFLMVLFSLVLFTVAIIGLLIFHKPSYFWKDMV

[5] = molecular target: T4, Ectonucleoside triphosphate diphosphohydrolase 2 (Homo sapiens) (UniProt Q9Y5L3); test: Activation of human NTPDase2 using ATP as substrate preincubated for 3 mins followed by substrate addition measured after 10 mins by malachite green reagent-based assay relative to control; in short: as §1
T4 sequence (whole entry): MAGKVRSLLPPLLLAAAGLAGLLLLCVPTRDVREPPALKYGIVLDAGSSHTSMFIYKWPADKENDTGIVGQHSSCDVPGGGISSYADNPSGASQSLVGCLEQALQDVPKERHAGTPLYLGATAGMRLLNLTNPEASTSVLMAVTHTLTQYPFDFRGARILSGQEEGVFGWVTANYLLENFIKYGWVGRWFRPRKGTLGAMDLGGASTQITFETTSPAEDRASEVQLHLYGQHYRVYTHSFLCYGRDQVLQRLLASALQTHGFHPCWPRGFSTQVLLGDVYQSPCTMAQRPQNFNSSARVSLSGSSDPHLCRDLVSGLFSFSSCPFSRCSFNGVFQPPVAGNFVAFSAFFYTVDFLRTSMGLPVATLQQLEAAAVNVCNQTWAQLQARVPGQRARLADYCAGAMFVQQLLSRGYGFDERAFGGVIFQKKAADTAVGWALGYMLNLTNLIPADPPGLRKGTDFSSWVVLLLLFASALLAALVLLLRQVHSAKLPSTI

SMILES: O=c1ccn([C@@H]2O[C@H](COP(=S)(S)OP(=O)(O)O)[C@@H](O)[C@H]2O)c(=O)[nH]1 (stereo partly specified)
- inhibition [1]: 21%
- Drug metabolism [2]: Metabolite_Detected

SMILES: O=c1ccn([C@@H]2O[C@H](COP(=S)(S)OP(=O)(O)CP(=O)(O)O)[C@@H](O)[C@H]2O)c(=O)[nH]1 (stereo partly specified)
- inhibition [1]: 21%

SMILES: O=c1ccn([C@@H]2O[C@H](COP(=S)(S)OP(=O)(O)OP(=O)(O)O)[C@@H](O)[C@H]2O)c(=O)[nH]1 (stereo partly specified)
- Activity [3]: 7 to 27%
- Activity [4]: 7 to 27%
- Activity [5]: 7 to 27%
